WT yeast gro inh = growth inhibition of WT yeast, mitochondrial fusion screen. mitochondrial fusion phenotypic screen, WT strain. inhibition, % at 10 µM. 2.1% of 190,000 active; in the data active means inhibition above about 58%; tested in S. cerevisiae
TNAP act hiacc = TNAP (human) activation, high acceptor; activation factor at 20 µM; P05186; purified TNAP, CDP-star luminescence, 1 M DEA, 30 min; stronger effect = higher value; 0 = EDTA background, 1 = DMSO-only activity; 200,000 tested, under 10 active; AID 1136;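 active means activation factor at least 2 at 20 µM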
Target sequence (P05186 whole entry, looked up): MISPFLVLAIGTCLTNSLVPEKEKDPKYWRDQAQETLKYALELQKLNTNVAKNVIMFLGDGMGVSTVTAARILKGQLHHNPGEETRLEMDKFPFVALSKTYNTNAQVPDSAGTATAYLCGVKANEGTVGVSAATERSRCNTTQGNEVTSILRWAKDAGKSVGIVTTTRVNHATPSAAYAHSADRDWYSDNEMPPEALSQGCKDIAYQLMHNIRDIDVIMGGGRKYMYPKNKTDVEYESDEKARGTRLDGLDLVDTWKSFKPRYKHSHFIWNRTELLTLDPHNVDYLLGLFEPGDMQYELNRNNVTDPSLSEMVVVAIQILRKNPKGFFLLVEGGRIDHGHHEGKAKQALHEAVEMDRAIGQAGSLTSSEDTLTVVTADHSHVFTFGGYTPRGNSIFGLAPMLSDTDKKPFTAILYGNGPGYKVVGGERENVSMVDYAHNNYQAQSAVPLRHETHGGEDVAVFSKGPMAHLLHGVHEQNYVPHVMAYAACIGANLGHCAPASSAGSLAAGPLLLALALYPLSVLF
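Control set: EDTA negative control, DMSO positive control / Assay system: human TNAP / Quantity: TNAP 1/800 final / Evaluation: TNAP activation factor scaled between EDTA and DMSO control wells / Measured by: luminescent substrate turnover signal / Compound dosing: one dose, 20 µM / Times: 30 min enzyme reaction at room temperature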
TNAP inh noacc = inhibitors of human TNAP without phosphate acceptor; P05186; purified TNAP, CDP-star luminescence, 30 min; inhibition, % at 20 µM; 0.26% of 200,000 active; AID 1012;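 active means tissue-nonspecific alkaline phosphatase inhibition above about 50% at 20 µM in the single-dose screen, limit read from the data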;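 further: 0% = DMSO negative control and 100% = EDTA positive control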
TNAP inh hiacc = inhibitors of human TNAP at high phosphate acceptor concentration; P05186; purified TNAP, CDP-star luminescence, 1 M DEA; inhibition, % at 20 µM; 0.03% of 200,000 active;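 active means over 50% inhibition of tissue-nonspecific alkaline phosphatase at 20 µM in the single-dose screen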;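 further: plate controls were DMSO wells for no effect and EDTA-quenched wells as full inhibition for full effect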
Arbovirus anti = antivirals against arbovirus infection; arbovirus infection cell-based antiviral screen; inhibition, % at 10 µM; 0.37% of 200,000 active; AID 1251; in the data active means inhibition above about 30%
Numbers without * were called inactive; nt = no result shown. The list is not random: actives were taken first. Their share in the collection is about 2.6%.

SMILES | WT yeast gro inh | TNAP act hiacc | TNAP inh noacc | TNAP inh hiacc | Arbovirus anti
O=C(O)c1ccccc1CSc1ccccn1 | -6.6 | 1 | -16.5 | -3.7 | 32.5*
O=C(Nc1c(-c2ccccc2)nc2ccccn12)c1ccco1 | 14.7 | 1 | -5.8 | -1.6 | 25.1
O=S(=O)(Nc1ccc2oc(-c3ccccc3)nc2c1)c1ccccc1 | 0.9 | 1.1 | -0.6 | -5.4 | -22.1
CC1CCCCN1c1nc(-c2ccncc2)nc2ccccc12 (stereo not given) | 59.3* | 1 | -11.2 | -4.8 | -17.9
O=C(O)c1cc(-c2ccccc2)n[nH]1 | 16.2 | 1 | 85.9* | 2.3 | 2.7
O=C(NCc1ccco1)c1cnn2c(C(F)F)cc(-c3ccccc3)nc12 | 16.2 | 1 | -12.8 | -3.3 | 3.5
COC(=O)C1C(=O)c2c(n[nH]c2C)CC1(C)C (stereo not given) | 7.8 | 1.1 | 33.5 | -5.3 | -0.8
CCn1c2c(c(=N)c3c1CCC3)CCC2 | 1.9 | 1.1 | -3.8 | -6.5 | 6.0
CC(C)=CC(=O)Nc1ccc(Br)cc1 | 17.1 | 1 | -13.1 | -3.5 | -5.4
CCOC(=O)CC(=O)CSc1nc(C)nc2c1oc1ccccc12 | 83.0* | 1 | -8.2 | -1.2 | 3.6
CCCCn1cnc2sc(-c3ccccc3)cc2c1=O | -7.2 | 1 | -13.9 | -0.6 | -15.1
O=C(Nc1ccc(-c2nc3ccccc3[nH]2)cc1)c1ccccc1NS(=O)(=O)c1ccc(F)cc1 | -9.4 | 1 | -2.9 | -0.1 | -1.6
COC(=O)CSc1nc(N)c2c3c(sc2n1)C(c1ccccc1)SC(c1ccccc1)C3 (stereo not given) | 66.9* | 0.9 | -17.8 | 5.5 | -38.4
S=C1NCCc2ccc(Cl)cc2C1c1ccccc1 (stereo not given) | 70.8* | 1 | 8.9 | 4.7 | -8.4
Cc1ccc(NC(=O)c2ccc(Nc3c([N+](=O)[O-])cc([N+](=O)[O-])cc3[N+](=O)[O-])cc2)cc1 | 59.8* | 0.5 | -6.2 | 53.7* | -27.7
Fc1ccc(-c2cc3nc(-c4ccccc4)cc(N4CCN(CCN5CCOCC5)CC4)n3n2)cc1 | -9.3 | 1.1 | -7.1 | -13.6 | -22.1
CCCCc1c(C)nn(-c2nnc3c4ccccc4n(CC)c3n2)c1C | 68.0* | 1 | -3.4 | -2.4 | -8.4
O=C(COC(=O)c1cc(-c2cccc(Br)c2)nc2ccccc12)NCC1CCCO1 (stereo not given) | 71.1* | 1 | -1.2 | -2.2 | 2.5
COc1ccc(Nc2oc(COc3ccc(Cl)cc3)nc2C#N)cc1 | -15.4 | 1.1 | -15.4 | -8.5 | -26.4
CCOC(=O)c1c(C)oc2c1c(C=NCCO)c(O)c1ccccc12 | 4.1 | 1 | 10.1 | 4.3 | 4.2
COC(=O)c1ccc(C2N=C(c3cccs3)CC(c3ccccc3O)N2)cc1 (stereo not given) | 62.5* | 1 | -11.3 | 3.9 | -1.7
Cc1ccc(Nc2nc(N)c([N+](=O)[O-])c(N3CCOCC3)n2)cc1 | -8.5 | 1 | 0.0 | 2.9 | 1.5
Brc1cnc(N2CCCC2)nc1N1CCOCC1 | 55.0 | 1 | -3.8 | -0.1 | 1.4
CSc1ncccc1C(=O)OCC(=O)NC(C)C | -13.7 | 1 | -11.1 | -3.2 | 0.5
O=c1cc(-c2cccc3ccccc23)[nH][nH]1 | 1.0 | 0.5 | 68.6* | 48.4 | 2.4
SMILES | WT yeast gro inh | TNAP act hiacc | TNAP inh noacc | TNAP inh hiacc | Arbovirus anti
O=C(COC(=O)CNC(=O)c1sc2ccccc2c1Cl)Nc1c(Cl)cc(Cl)cc1Cl | -0.2 | 1.1 | -9.0 | -7.2 | 0.8
COc1ccc(-c2noc(N(C)CC(=O)Nc3cccc(C(F)(F)F)c3)n2)cc1 | 64.6* | 1.1 | -11.8 | -6.1 | 7.1
COc1ccc(NC(=S)N(CCc2c(C)[nH]c3ccc(C)cc23)Cc2ccco2)cc1 | 68.7* | 1 | 0.0 | -1.7 | 4.0
Cc1ccc(S(=O)(=O)N/N=C/c2cccn2-c2ccc(Cl)cc2)cc1 | -3.4 | 1 | -4.5 | -1.1 | -14.9
Nc1[nH]n2c(=O)c3c(nc2c1N=Nc1ccccc1)CCCC3 | 80.1* | 0.8 | -93.9 | 20.2 | -14.7
O=C(O)C1C2C=CC(C2)C1C(=O)Nc1ccc(C(=O)N2CCCCC2)cc1 (stereo not given) | 68.0* | 1 | -10.5 | -1.6 | 10.3
CCOC(=O)c1sc(N)c(C#N)c1CSc1nnc(C2CCCCC2)n1N | -1.2 | 1.1 | 0.2 | -11.3 | -0.8
O=[N+]([O-])c1ccccc1NCCNS(=O)(=O)c1ccc(Cl)cc1 | -3.2 | 0.8 | -0.7 | 17.6 | 6.7
Cc1ccc(CNC(=O)CSc2nc(N3CCCCC3)nc(N3CCCCC3)n2)cc1 | 33.0 | 1.1 | -7.4 | -6.3 | -11.7
COCCCn1c(SCC(=O)NC(C)(C)C)nnc1-c1ccccc1 | 66.0* | 1.1 | 10.8 | -7.9 | 4.0
COC(=O)c1ccc2c(c1)C(=O)/C(=C/c1ccc(O)cc1)O2 | 9.6 | 0.4 | 46.0 | 55.0* | -3.0
Cc1cccc(Cn2c(Cc3ccccc3)nc3ccccc32)c1 | 72.0* | 1 | -21.8 | -1.7 | -11.1
CCN1CCN(C(c2ccc(OC)cc2)C(O)C(=O)c2c[nH]c3ccccc23)CC1 (stereo not given) | -4.3 | 1 | -13.5 | -2.7 | -1.8
N#Cc1nc(COc2ccc(-c3ccccc3)cc2)oc1NCCCN1CCOCC1 | 76.8* | 1.1 | -13.1 | -9.0 | -35.9
Cc1cc(/C=C\c2ccccc2)nc2ccccc12 | 70.6* | 1.1 | -7.6 | -7.2 | 0.9
N#Cc1ccccc1NC(=O)c1ccccc1OCC(=O)NCc1ccco1 | 2.2 | 1 | -6.3 | 1.0 | 30.9*
O=C(O)Cc1cc(I)c(Oc2ccc(O)c(I)c2)c(I)c1 | -12.2 | 1 | -8.8 | -1.3 | 52.3*
CSCCCNC(=S)N(C)CC(=O)Nc1ccc(C)cc1 | 15.9 | 1 | -6.9 | -2.5 | 1.6
CCc1c(C(=O)NNC(=S)NCCc2ccccc2)csc1C | 2.9 | 1 | -105.3 | 0.7 | 1.5
COC(=O)CNC(=O)CSc1nc(N)cc(=O)[nH]1 | -0.3 | 1 | -2.2 | -2.7 | 3.1
Fc1ccc(N=C2NN=C(c3cc(F)ccc3F)CS2)cc1 | 80.1* | 1 | 2.0 | -0.5 | -14.0
O=S(Cc1ccc(Br)cc1)Cc1nnc(SCc2ccc(Cl)cc2)n1-c1ccccc1 (stereo not given) | 5.7 | 1.1 | -9.5 | -9.1 | -31.8
O=C(Oc1ccc2ccccc2c1Br)N1CCCCCC1 | 70.5* | 1 | -6.3 | -2.5 | 5.9
CCC(C(=O)Nc1nnc(-c2ccco2)s1)c1ccccc1 (stereo not given) | 8.4 | 1.1 | 1.2 | -6.6 | -3.7
Cc1cc(NC(=S)N(Cc2ccc(Cl)cc2)Cc2ccc(C(=O)O)cc2)ccc1Cl | 70.9* | 1 | -18.5 | -4.7 | -2.0

Screening data: PubChem BioAssay, several laboratories
